{
  "source": "paper PMC4633019",
  "about": "(Journal of natural products, 2015)",
  "key": {"HepG2 cells": {"system": "HepG2 cells", "test": "Mammalian cell viability assay", "format": "cell-based, human", "details": "up to highest tested concentrations", "summary_of_the_method": "(§1)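 Viability was read with Cell TiterGlo reagent, used according to the manufacturer's instructions, in 1536-well format with a plate-imager read-out. The same procedure was applied to human RBCs.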"}, "HEK293 cells": {"system": "HEK293 cells", "test": "Mammalian cell viability assay", "format": "cell-based, human", "details": "up to highest tested concentrations", "summary_of_the_method": "as §1"}, "[1]": {"system": "Plasmodium falciparum (cp250, Dd2, HB3, 7G8, GB4 lines)", "test": "SYBR Green DNA-staining parasite viability assay", "format": "cell-based", "summary_of_the_method": "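Infected RBCs (0.3% parasitemia, 2.5% hematocrit final) in culture medium received pin-transferred test compound. Incubated 72 h at 37 °C in humidified 5% CO2. Lysis buffer was then added (20 mM Tris-HCl, 10 mM EDTA, 0.16% saponin, 1.6% Triton-X, 10× SYBR Green I), followed by overnight incubation at 22–24 °C in the dark. Fluorescence was read at 485/535 nm. Controls: artemisinin and mefloquine as positive, DMSO as negative.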"}, "Jurkat cells": {"system": "Jurkat cells", "details": "cited from earlier work"}, "[2]": {"system": "P. falciparum plasmepsins (aspartyl protease activity of Pf extracts)", "test": "Plasmepsin protease assay with P. falciparum extract and FRET peptide substrate", "format": "biochemical, Plasmodium falciparum", "details": "freshly prepared P. falciparum extracts"}},
  "note": "Where a SMILES comes first, the peptide text is derived from it. [ ]: non-standard residue; d: D form. The star is where a group is joined. Sta = CC(C)C[C@H](N)[C@@H](O)CC(=O)O; Isovaleryl = CC(C)CC(=O)*",
  "data": [
    {"smiles": "COCC(=O)N[C@@H](C(=O)N1NCCC[C@H]1C(=O)N[C@@H](Cc1ccccc1)[C@@H](O)[C@H](C)C(=O)N[C@@H]1CCN(C(N)=O)C1=O)[C@H](O)C(C)C", "note": "[25-epi-actinoramide A]", "values": [
      {"measurement": "toxicity to HepG2 cells (in words)", "setting": "HepG2 cells", "value": "no toxicity"},
      {"measurement": "toxicity to HEK293 cells (in words)", "setting": "HEK293 cells", "value": "no toxicity"}
    ]},
    {"smiles": "COCC(=O)N[C@@H](C(=O)N1NCCC[C@H]1C(=O)N[C@@H](Cc1ccccc1)[C@@H](O)[C@H](C)C(=O)NC1CNC(=O)NC1=O)[C@H](O)C(C)C", "note": "(stereo partly drawn) [Actinoramide F, actinoramide F]", "values": [
      {"measurement": "antimalarial activity (in words)", "setting": "[1]", "value": "no antimalarial activity"}
    ]},
    {"smiles": "COCC(=O)N[C@@H](C(=O)N1NCCC[C@H]1C(=O)N[C@@H](Cc1ccccc1)[C@@H](O)[C@H](C)C(=O)N[C@H]1CCN(C(N)=O)C1=O)[C@H](O)C(C)C", "note": "[actinoramide A]", "values": [
      {"measurement": "toxicity to HepG2 cells (in words)", "setting": "HepG2 cells", "value": "no toxicity"},
      {"measurement": "EC50 (cytotoxicity)", "setting": "Jurkat cells", "value": "≈ 60 μg/mL"},
      {"measurement": "toxicity to HEK293 cells (in words)", "setting": "HEK293 cells", "value": "no toxicity"}
    ]},
    {"smiles": "COCC(=O)N[C@@H](C(=O)N1N=CCC[C@H]1C(=O)N[C@@H](Cc1ccccc1)[C@@H](O)[C@H](C)C(=O)N[C@H]1CCN(C(N)=O)C1=O)[C@H](O)C(C)C", "note": "[actinoramide D]", "values": [
      {"measurement": "decrease in potency (vs actinoramide A)", "setting": "[1]; depending on the parasite strain", "value": "6–20 fold"}
    ]},
    {"smiles": "COCC(=O)N[C@@H](C(=O)N1NCCC[C@H]1C(=O)N[C@@H](Cc1ccccc1)[C@@H](O)[C@H](C)C(=O)N[C@H]1CCC(=O)NC1=O)[C@H](O)C(C)C", "note": "[padanamide B, reference compound]", "values": [
      {"measurement": "EC50 (cytotoxicity)", "setting": "Jurkat cells", "value": "~20", "unit": "µg/mL"}
    ]},
    {"smiles": "CC(C)CC(=O)N[C@H](C(=O)N[C@H](C(=O)N[C@@H](CC(C)C)[C@@H](O)CC(=O)N[C@@H](C)C(=O)N[C@@H](CC(C)C)[C@@H](O)CC(=O)O)C(C)C)C(C)C", "note": "[pepstatin] (Isovaleryl-VV[Sta]A[Sta]-OH)", "values": [
      {"measurement": "inhibition of aspartyl protease (plasmepsin) activity (in words)", "setting": "[2]", "value": "potently inhibited"}
    ]}
  ]
}
